Results taken from ChEMBL document CHEMBL1781906, “New quinolin-4-yl-1,2,3-triazoles carrying amides, sulphonamides and amidopiperazines as potential antitubercular agents” (2011).
Values after ≈ are worked out from the molar mass of the structure shown.

Key:
Type in all cases: functional
[1] = tested on: Mycobacterium tuberculosis; assay: Antimycobacterial activity against Mycobacterium tuberculosis H37Rv ATCC 27294 after 7 days by resazurin method; details: H37Rv ATCC 27294, 168 h
Outline: (§1)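 H37Rv was grown in Middlebrook 7H9 broth with 10% OADC, diluted to McFarland 2 in the same medium, and added to fresh medium in 96-well plates with compound. Compounds were tested at 1, 10 and 100. The dye turned pink in controls after […] at 37 °C.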

[2] = tested on: Escherichia coli; assay: Antibacterial activity against Escherichia coli ATCC 25922 after 18 to 24 hrs by […]
[3] = tested on: Streptococcus pyogenes; assay: Antibacterial activity against Streptococcus pyogenes after 18 to 24 hrs by serial plate dilution method
[4] = tested on: Staphylococcus aureus; assay: Antibacterial activity against Staphylococcus aureus ATCC 25923 after 18 to 24 hrs by serial plate dilution method
[5] = tested on: Klebsiella pneumoniae; assay: Antibacterial activity against Klebsiella pneumoniae after 18 to 24 hrs by […]
[6] = tested on: Pseudomonas aeruginosa; assay: Antibacterial activity against Pseudomonas aeruginosa ATCC 27853 after 18 to 24 hrs by […]
[7] = tested on: Mycobacterium tuberculosis; assay: Antimycobacterial activity against Mycobacterium tuberculosis H37Rv ATCC 27294 assessed as inhibition of bacterial growth at 1 to 100 ug/ml after 7 days by resazurin method; outline: as §1
[8] = tested on: Mycolicibacterium fortuitum; assay: Antimycobacterial activity against Mycobacterium fortuitum ATCC 19542 after 7 days by resazurin method; details: ATCC 19542, 168 h
Outline: (§2)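 MIC was determined by resazurin microplate assay. Resazurin turns from blue to pink when reduced by viable cells, and wells with no colour change were scored as inhibited. Isoniazid and rifampicin were reference drugs.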

[9] = tested on: Mycolicibacterium smegmatis; assay: Antimycobacterial activity against Mycobacterium smegmatis ATCC 19420 after 7 days by resazurin method; details: ATCC 19420, 168 h; outline: as §2

SMILES | MIC [1] [µg/mL] | MIC [2] [µg/mL] | MIC [3] [µg/mL] | MIC [4] [µg/mL] | MIC [5] [µg/mL] | MIC [6] [µg/mL] | inhibition (INH) [7] [%] | MIC [8] [µg/mL] | MIC [9] [µg/mL]
COc1ccc2nc(C)cc(-n3cc(CNS(=O)(=O)c4ccc(C)cc4)nn3)c2c1 | 10 (≈ 23.6 µM) | 6.25 (≈ 14.8 µM) | 6.25 (≈ 14.8 µM) | 3.12 (≈ 7.37 µM) | 6.25 (≈ 14.8 µM) | 6.25 (≈ 14.8 µM) | 85 | 100 (≈ 236 µM) | 100 (≈ 236 µM)
COc1ccc(S(=O)(=O)NCc2cn(-c3cc(C)nc4ccc(OC)cc34)nn2)cc1 | 0.625 (≈ 1.42 µM) | 3.12 (≈ 7.1 µM) | 1.6 (≈ 3.64 µM) | 6.25 (≈ 14.2 µM) | 1.6 (≈ 3.64 µM) | 1.6 (≈ 3.64 µM) | 90 | 10 (≈ 22.8 µM) | 10 (≈ 22.8 µM)
CCc1ccc(S(=O)(=O)NCc2cn(-c3cc(C)nc4ccc(OC)cc34)nn2)cc1 | 100 (≈ 229 µM) | 6.25 (≈ 14.3 µM) | 6.25 (≈ 14.3 µM) | 6.25 (≈ 14.3 µM) | 6.25 (≈ 14.3 µM) | 12.5 (≈ 28.6 µM) | – | 100 (≈ 229 µM) | 100 (≈ 229 µM)
COc1ccc2nc(C)cc(-n3cc(CNS(=O)(=O)c4ccccc4)nn3)c2c1 | 100 (≈ 244 µM) | 6.25 (≈ 15.3 µM) | 6.25 (≈ 15.3 µM) | 12.5 (≈ 30.5 µM) | 6.25 (≈ 15.3 µM) | 6.25 (≈ 15.3 µM) | – | 100 (≈ 244 µM) | 100 (≈ 244 µM)
COc1ccc2nc(C)cc(-n3cc(CN4CCN(C(=O)C5CC5)CC4)nn3)c2c1 | 5 (≈ 12.3 µM) | 0.4 (≈ 0.984 µM) | 0.4 (≈ 0.984 µM) | 0.8 (≈ 1.97 µM) | 0.2 (≈ 0.492 µM) | 0.4 (≈ 0.984 µM) | 90 | 100 (≈ 246 µM) | 100 (≈ 246 µM)
COc1ccc2nc(C)cc(-n3cc(CN4CCN(C(=O)C5CCC5)CC4)nn3)c2c1 | 10 (≈ 23.8 µM) | 1.6 (≈ 3.8 µM) | 1.6 (≈ 3.8 µM) | 1.6 (≈ 3.8 µM) | 3.12 (≈ 7.42 µM) | 0.8 (≈ 1.9 µM) | 90 | 100 (≈ 238 µM) | 100 (≈ 238 µM)
COc1ccc2nc(C)cc(-n3cc(CN4CCN(C(=O)c5ccc(F)cc5)CC4)nn3)c2c1 | 1 (≈ 2.17 µM) | 0.8 (≈ 1.74 µM) | 0.4 (≈ 0.869 µM) | 0.8 (≈ 1.74 µM) | 0.8 (≈ 1.74 µM) | 1.6 (≈ 3.47 µM) | 90 | 10 (≈ 21.7 µM) | 1 (≈ 2.17 µM)
COc1ccc2nc(C)cc(-n3cc(CN4CCN(C(=O)c5ccccc5F)CC4)nn3)c2c1 | 1 (≈ 2.17 µM) | 1.6 (≈ 3.47 µM) | 0.4 (≈ 0.869 µM) | 0.8 (≈ 1.74 µM) | 1.6 (≈ 3.47 µM) | 3.12 (≈ 6.78 µM) | 90 | 100 (≈ 217 µM) | 5 (≈ 10.9 µM)
COc1ccc2nc(C)cc(-n3cc(CN4CCN(C(=O)c5ccccc5Cl)CC4)nn3)c2c1 | 10 (≈ 21 µM) | 6.25 (≈ 13.1 µM) | 3.12 (≈ 6.54 µM) | 3.12 (≈ 6.54 µM) | 3.12 (≈ 6.54 µM) | 3.12 (≈ 6.54 µM) | – | 100 (≈ 210 µM) | 100 (≈ 210 µM)
CCc1ccc(C(=O)N2CCN(Cc3cn(-c4cc(C)nc5ccc(OC)cc45)nn3)CC2)cc1 | 100 (≈ 213 µM) | 3.12 (≈ 6.63 µM) | 6.25 (≈ 13.3 µM) | 6.25 (≈ 13.3 µM) | 3.12 (≈ 6.63 µM) | 6.25 (≈ 13.3 µM) | – | 100 (≈ 213 µM) | 100 (≈ 213 µM)
COc1ccc2nc(C)cc(-n3cc(CN4CCN(C(=O)c5ccc(C)cc5)CC4)nn3)c2c1 | 100 (≈ 219 µM) | 6.25 (≈ 13.7 µM) | 6.25 (≈ 13.7 µM) | 6.25 (≈ 13.7 µM) | 12.5 (≈ 27.4 µM) | 12.5 (≈ 27.4 µM) | – | 100 (≈ 219 µM) | 100 (≈ 219 µM)
COc1ccc(C(=O)N2CCN(Cc3cn(-c4cc(C)nc5ccc(OC)cc45)nn3)CC2)cc1 | 0.625 (≈ 1.32 µM) | 0.4 (≈ 0.846 µM) | 1.6 (≈ 3.39 µM) | 0.8 (≈ 1.69 µM) | 1.6 (≈ 3.39 µM) | 3.12 (≈ 6.6 µM) | 90 | 10 (≈ 21.2 µM) | 5 (≈ 10.6 µM)
COc1ccc2nc(C)cc(-n3cc(CN4CCN(C(=O)c5ccccc5)CC4)nn3)c2c1 | 10 (≈ 22.6 µM) | 0.4 (≈ 0.904 µM) | 0.8 (≈ 1.81 µM) | 0.8 (≈ 1.81 µM) | 0.4 (≈ 0.904 µM) | 0.4 (≈ 0.904 µM) | 85 | 100 (≈ 226 µM) | 100 (≈ 226 µM)
O=C(O)c1cn(C2CC2)c2cc(N3CCNCC3)c(F)cc2c1=O [CIPROFLOXACIN] | – | – | 0.4 (≈ 1.21 µM) | 1 (≈ 3.02 µM) | 0.05 (≈ 0.151 µM) | 0.4 (≈ 1.21 µM) | – | – | –
NNC(=O)c1ccncc1 [ISONIAZID] | 0.7 (≈ 5.1 µM) | – | – | – | – | – | 95 | 12.5 (≈ 91.1 µM) | 50 (≈ 365 µM)
CO[C@H]1/C=C/O[C@@]2(C)Oc3c(C)c(O)c4c(O)c(c(/C=N/N5CCN(C)CC5)c(O)c4c3C2=O)NC(=O)/C(C)=C\C=C\[C@H](C)[C@H](O)[C@@H](C)[C@@H](O)[C@@H](C)[C@H](OC(C)=O)[C@@H]1C [RIFAMPIN] | 0.5 (≈ 0.608 µM) | – | – | – | – | – | 95 | 1.5 (≈ 1.82 µM) | 1.5 (≈ 1.82 µM)
